Experimental data taken from ChEMBL document CHEMBL1137618, “Synthesis and structure-activity relationship studies of 3,6-diazabicyclo[3.2.0]heptanes as novel alpha4beta2 nicotinic acetylcholine receptor selective agonists” (J Med Chem, 2007).

Key:
[1] = target: T1, Neuronal acetylcholine receptor; alpha4/beta2 (Homo sapiens, UniProt P17787+P43681); assay: Agonist activity at recombinant human alpha-4-beta-2 nAChR expressed in HEK293 cells assessed as induction of calcium influx by FLIPR assay; assay type: functional, cell-based
T1 sequence (P17787 whole entry): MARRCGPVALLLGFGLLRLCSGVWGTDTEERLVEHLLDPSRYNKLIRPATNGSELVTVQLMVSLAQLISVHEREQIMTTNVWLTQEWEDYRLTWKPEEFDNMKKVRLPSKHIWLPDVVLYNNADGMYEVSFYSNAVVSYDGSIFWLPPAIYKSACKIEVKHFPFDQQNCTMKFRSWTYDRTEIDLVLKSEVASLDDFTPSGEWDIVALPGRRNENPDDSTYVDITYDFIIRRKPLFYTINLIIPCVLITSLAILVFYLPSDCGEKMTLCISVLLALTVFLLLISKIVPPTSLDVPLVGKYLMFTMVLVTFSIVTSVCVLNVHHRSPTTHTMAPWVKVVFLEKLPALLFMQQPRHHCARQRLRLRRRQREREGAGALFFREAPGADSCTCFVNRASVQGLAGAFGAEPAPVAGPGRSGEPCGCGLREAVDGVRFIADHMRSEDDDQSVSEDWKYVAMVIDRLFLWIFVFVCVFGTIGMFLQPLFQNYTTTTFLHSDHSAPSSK
T1 sequence (P43681 whole entry): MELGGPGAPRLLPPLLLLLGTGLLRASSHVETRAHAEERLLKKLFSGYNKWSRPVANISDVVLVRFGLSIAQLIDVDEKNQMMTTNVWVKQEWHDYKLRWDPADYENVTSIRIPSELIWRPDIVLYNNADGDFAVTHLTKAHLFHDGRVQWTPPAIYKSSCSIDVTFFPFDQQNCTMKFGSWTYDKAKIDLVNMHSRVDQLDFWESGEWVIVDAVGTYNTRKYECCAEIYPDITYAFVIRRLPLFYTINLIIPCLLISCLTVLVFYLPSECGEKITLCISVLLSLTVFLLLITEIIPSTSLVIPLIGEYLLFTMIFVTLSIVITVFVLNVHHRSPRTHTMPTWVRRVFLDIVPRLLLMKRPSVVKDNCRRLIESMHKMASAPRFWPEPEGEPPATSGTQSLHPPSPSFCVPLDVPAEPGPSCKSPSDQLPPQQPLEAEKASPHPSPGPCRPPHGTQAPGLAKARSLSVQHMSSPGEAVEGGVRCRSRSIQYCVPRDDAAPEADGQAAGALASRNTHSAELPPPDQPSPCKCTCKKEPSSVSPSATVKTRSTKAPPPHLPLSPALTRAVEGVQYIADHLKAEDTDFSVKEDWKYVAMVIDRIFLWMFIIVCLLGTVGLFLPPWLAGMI

[2] = Displacement of [3H]cytisine from neuronal nicotinic acetylcholine receptor in rat brain membrane; assay type: cell membranes
[3] = target: T1, Neuronal acetylcholine receptor; alpha4/beta2; assay: Agonist activity at recombinant human alpha-4-beta-2 nAChR expressed in HEK293 cells assessed as induction of calcium influx by FLIPR assay relative to nicotine; assay type: functional, cell-based
How it was run: (§1)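 HEK-293 lines stably expressing human α4β2 or α3β4 nAChR, grown 24-48 h at 37 °C on poly-D-lysine in DMEM/10% FBS. Loaded with 2-4 µM Fluo-4 AM for ~0.75-1 h at room temperature in the dark, in NMDG Ringer pH 7.4. Serial log dilutions added, then peak calcium fluorescence read on FLIPR after buffer-blank subtraction.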

[4] = target: T2, Neuronal acetylcholine receptor; alpha3/beta4 (Homo sapiens, UniProt P30926+P32297); assay: Agonist activity at recombinant human alpha3beta4 nAChR expressed in HEK293 cells assessed as induction of calcium influx by FLIPR assay relative to nicotine; assay type: functional, cell-based; how it was run: as §1
T2 sequence (P30926 whole entry): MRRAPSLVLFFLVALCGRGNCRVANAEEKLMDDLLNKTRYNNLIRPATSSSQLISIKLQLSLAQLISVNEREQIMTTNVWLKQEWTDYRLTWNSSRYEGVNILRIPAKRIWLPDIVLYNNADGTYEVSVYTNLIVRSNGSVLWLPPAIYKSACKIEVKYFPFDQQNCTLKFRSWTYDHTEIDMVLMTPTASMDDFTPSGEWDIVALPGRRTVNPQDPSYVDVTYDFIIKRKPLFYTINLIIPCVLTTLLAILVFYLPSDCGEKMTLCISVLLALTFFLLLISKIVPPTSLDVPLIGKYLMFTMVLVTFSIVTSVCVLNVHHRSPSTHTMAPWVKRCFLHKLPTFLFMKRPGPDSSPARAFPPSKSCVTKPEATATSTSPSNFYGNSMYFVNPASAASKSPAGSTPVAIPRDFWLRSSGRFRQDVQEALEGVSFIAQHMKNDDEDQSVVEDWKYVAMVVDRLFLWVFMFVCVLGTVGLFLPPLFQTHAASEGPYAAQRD
T2 sequence (P32297 whole entry): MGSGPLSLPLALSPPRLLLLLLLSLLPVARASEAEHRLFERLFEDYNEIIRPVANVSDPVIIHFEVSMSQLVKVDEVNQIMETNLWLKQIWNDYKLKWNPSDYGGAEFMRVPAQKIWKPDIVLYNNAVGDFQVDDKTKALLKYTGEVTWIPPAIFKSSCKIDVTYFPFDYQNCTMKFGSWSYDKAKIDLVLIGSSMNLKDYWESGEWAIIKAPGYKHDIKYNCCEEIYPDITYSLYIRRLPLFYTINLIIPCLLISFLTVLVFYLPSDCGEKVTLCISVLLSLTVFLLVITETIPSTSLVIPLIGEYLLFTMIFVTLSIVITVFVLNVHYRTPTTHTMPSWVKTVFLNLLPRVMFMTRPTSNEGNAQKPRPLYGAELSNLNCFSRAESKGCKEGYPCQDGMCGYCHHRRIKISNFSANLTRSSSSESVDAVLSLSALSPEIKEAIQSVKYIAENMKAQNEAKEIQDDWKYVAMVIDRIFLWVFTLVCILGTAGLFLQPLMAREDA

[5] = target: T2, Neuronal acetylcholine receptor; alpha3/beta4; assay: Agonist activity at recombinant human alpha-3-beta-4 nAChR expressed in HEK293 cells assessed as induction of calcium influx by FLIPR assay; assay type: functional, cell-based

Cc1cncc(N2C[C@@H]3CN[C@@H]3C2)c1
EC50 ([1]; read-out: EC50): 39900 nM
EC50 ([1]; read-out: Log EC50 (converted)): 30900 nM
Ki [2]: 2.5 nM
Log Ki [2]: -8.61
Activity [3]: 76%
Activity [4]: 74%
EC50 ([5]; read-out: EC50): 8000 nM
EC50 ([5]; read-out: Log EC50 (converted)): 33100 nM

c1cncc(N2C[C@H]3CNC[C@H]32)c1
EC50 ([1]; read-out: EC50): 1900 nM
EC50 ([1]; read-out: Log EC50 (converted)): 1820 nM
Ki [2]: 1.3 nM
Log Ki [2]: -8.88
Activity [3]: 116%
Activity [4]: 62%
EC50 ([5]; read-out: EC50): 2940 nM
EC50 ([5]; read-out: Log EC50 (converted)): 29500 nM

Brc1cncc(N2C[C@H]3CNC[C@H]32)c1
EC50 ([1]; read-out: EC50): 4400 nM
EC50 ([1]; read-out: Log EC50 (converted)): 4070 nM
Ki [2]: 3.1 nM
Log Ki [2]: -8.51
Activity [3]: 31%
Activity [4]: < 10%

Cc1cc(N2C[C@H]3CN[C@H]3C2)cnc1C
EC50 ([1]; read-out: EC50): 200 nM
Ki [2]: 0.3 nM
Log Ki [2]: -9.59
Activity [3]: 124%
Activity [4]: 96%
EC50 ([5]; read-out: EC50): 3300 nM

COc1cncc(N2C[C@H]3CNC[C@H]32)c1
EC50 ([1]; read-out: EC50): 3600 nM
EC50 ([1]; read-out: Log EC50 (converted)): 3390 nM
Ki [2]: 0.8 nM
Log Ki [2]: -9.12
Activity [3]: 90%
Activity [4]: 72%
EC50 ([5]; read-out: EC50): 25800 nM

Clc1cc(N2C[C@@H]3CNC[C@@H]32)cnc1Cl
EC50 ([1]; read-out: EC50): 900 nM
Ki [2]: 1.2 nM
Log Ki [2]: -8.93
Activity [3]: 110%
Activity [4]: 87%
EC50 ([5]; read-out: EC50): 2600 nM

N#Cc1cc(N2C[C@@H]3CN[C@@H]3C2)cnc1Br
EC50 ([1]; read-out: EC50): 800 nM
Ki [2]: 0.3 nM
Log Ki [2]: -9.51
Activity [3]: 146%
Activity [4]: 91%
EC50 ([5]; read-out: EC50): 600 nM

Clc1ccc(N2C[C@@H]3CN[C@@H]3C2)cn1
EC50 ([1]; read-out: EC50): 200 nM
EC50 ([1]; read-out: Log EC50 (converted)): 162 nM
Ki [2]: 0.6 nM
Log Ki [2]: -9.24
Activity [3]: 162%
Activity [4]: 110%
EC50 ([5]; read-out: EC50): 400 nM

Clc1cc(N2C[C@H]3CN[C@H]3C2)cnc1Cl
EC50 ([1]; read-out: EC50): 400 nM
EC50 ([1]; read-out: Log EC50 (converted)): 41.7 nM
Ki [2]: 0.04 nM
Log Ki [2]: -10.4
Activity [3]: 162%
Activity [4]: 98%
EC50 ([5]; read-out: EC50): 50 nM

Cc1cc(N2C[C@H]3CNC[C@H]32)cnc1C
EC50 ([1]; read-out: EC50): 2100 nM
Ki [2]: 8 nM
Log Ki [2]: -8.1
Activity [3]: 85%
Activity [4]: 86%
EC50 ([5]; read-out: EC50): 4200 nM

Clc1ccc(N2C[C@H]3CN[C@H]3C2)cn1
EC50 ([1]; read-out: EC50): 30 nM
EC50 ([1]; read-out: Log EC50 (converted)): 24.5 nM
Ki [2]: 0.2 nM
Log Ki [2]: -9.77
Activity [3]: 126%
Activity [4]: 105%
EC50 ([5]; read-out: EC50): 400 nM
EC50 ([5]; read-out: Log EC50 (converted)): 34.7 nM

Clc1ccc(N2C[C@@H]3CNC[C@@H]32)cn1
EC50 ([1]; read-out: EC50): 300 nM
Ki [2]: 1.3 nM
Log Ki [2]: -8.9
Activity [3]: 107%
Activity [4]: 94%
EC50 ([5]; read-out: EC50): 1200 nM

c1coc(-c2cncc(N3C[C@H]4CNC[C@H]43)c2)n1
Activity [3]: < 10%
Activity [4]: < 10%

NC(=O)c1cc(N2C[C@H]3CNC[C@H]32)cnc1Br
EC50 ([1]; read-out: EC50): 1100 nM
Ki [2]: 6.5 nM
Log Ki [2]: -8.19
Activity [3]: 155%
Activity [4]: 88%
EC50 ([5]; read-out: EC50): 21200 nM
EC50 ([5]; read-out: Log EC50 (converted)): 20900 nM

COc1cc(N2C[C@H]3CN[C@H]3C2)cnc1Br
EC50 ([1]; read-out: EC50): 200 nM
EC50 ([1]; read-out: Log EC50 (converted)): 148 nM
Ki [2]: 0.07 nM
Log Ki [2]: -10.15
Activity [3]: 159%
Activity [4]: 113%
EC50 ([5]; read-out: EC50): 100 nM

c1cncc(N2C[C@@H]3CNC[C@@H]32)c1
EC50 ([1]; read-out: EC50): 2800 nM
EC50 ([1]; read-out: Log EC50 (converted)): 2690 nM
Ki [2]: 0.7 nM
Log Ki [2]: -9.15
Activity [3]: 101%
Activity [4]: 97%
EC50 ([5]; read-out: EC50): 9700 nM

Cc1cc(N2C[C@@H]3CN[C@@H]3C2)cnc1Cl
EC50 ([1]; read-out: EC50): 300 nM
Ki [2]: 0.08 nM
Log Ki [2]: -10.1
Activity [3]: 134%
Activity [4]: 100%
EC50 ([5]; read-out: EC50): 700 nM

Brc1cncc(N2C[C@H]3CN[C@H]3C2)c1
EC50 ([1]; read-out: EC50): 1100 nM
Ki [2]: 0.1 nM
Log Ki [2]: -10.2
Activity [3]: 161%
Activity [4]: 115%
EC50 ([5]; read-out: EC50): 200 nM
EC50 ([5]; read-out: Log EC50 (converted)): 240 nM

Cc1cc(N2C[C@@H]3CN[C@@H]3C2)cnc1C
EC50 ([1]; read-out: EC50): 1200 nM
Ki [2]: 2.2 nM
Log Ki [2]: -8.65
Activity [3]: 76%
Activity [4]: 85%
EC50 ([5]; read-out: EC50): 3300 nM

N#Cc1cc(N2C[C@H]3CNC[C@H]32)c[n+]([O-])c1
EC50 ([1]; read-out: EC50): 7500 nM
EC50 ([1]; read-out: Log EC50 (converted)): 4570 nM
Ki [2]: 18.6 nM
Log Ki [2]: -7.74
Activity [3]: 69%
Activity [4]: < 10%

C#Cc1cncc(N2C[C@@H]3CNC[C@@H]32)c1
EC50 ([1]; read-out: EC50): 20400 nM
EC50 ([1]; read-out: Log EC50 (converted)): 13500 nM
Ki [2]: 0.6 nM
Log Ki [2]: -9.21
Activity [3]: 45%
Activity [4]: 33%
EC50 ([5]; read-out: EC50): 33200 nM
EC50 ([5]; read-out: Log EC50 (converted)): 13200 nM

N#Cc1cc(N2C[C@H]3CNC[C@H]32)cnc1Br
EC50 ([1]; read-out: EC50): 400 nM
EC50 ([1]; read-out: Log EC50 (converted)): 324 nM
Ki [2]: 0.3 nM
Log Ki [2]: -9.6
Activity [3]: 100%
Activity [4]: 95%
EC50 ([5]; read-out: EC50): 2000 nM

COc1cncc(N2C[C@H]3CN[C@H]3C2)c1
EC50 ([1]; read-out: EC50): 1000 nM
Ki [2]: 0.1 nM
Log Ki [2]: -9.96
Activity [3]: 130%
Activity [4]: 99%
EC50 ([5]; read-out: EC50): 1000 nM

COc1cncc(N2C[C@@H]3CN[C@@H]3C2)c1
EC50 ([1]; read-out: EC50): 15800 nM
EC50 ([1]; read-out: Log EC50 (converted)): 13200 nM
Ki [2]: 3 nM
Log Ki [2]: -8.52
Activity [3]: 55%
Activity [4]: 44%
EC50 ([5]; read-out: EC50): 48100 nM
EC50 ([5]; read-out: Log EC50 (converted)): 46800 nM

COc1cncc(N2C[C@@H]3CNC[C@@H]32)c1
EC50 ([1]; read-out: EC50): 24700 nM
EC50 ([1]; read-out: Log EC50 (converted)): 22900 nM
Ki [2]: 7.2 nM
Log Ki [2]: -8.14
Activity [3]: 43%
Activity [4]: 64%
EC50 ([5]; read-out: EC50): 31200 nM

Cc1ncc(N2C[C@H]3CNC[C@H]32)cc1C#N
EC50 ([1]; read-out: EC50): 3900 nM
EC50 ([1]; read-out: Log EC50 (converted)): 3800 nM
Ki [2]: 1.1 nM
Log Ki [2]: -8.95
Activity [3]: 128%
Activity [4]: 96%
EC50 ([5]; read-out: EC50): 2100 nM

CN1CCC[C@H]1c1cccnc1 [NICOTINE]
Activity [3]: 101%
Activity [4]: 89%

Cc1ncc(N2C[C@@H]3CN[C@@H]3C2)cc1C#N
EC50 ([1]; read-out: EC50): 800 nM
EC50 ([1]; read-out: Log EC50 (converted)): 724 nM
Ki [2]: 0.6 nM
Log Ki [2]: -9.2
Activity [3]: 119%
Activity [4]: 94%
EC50 ([5]; read-out: EC50): 900 nM

Brc1cncc(N2C[C@@H]3CN[C@@H]3C2)c1
EC50 ([1]; read-out: EC50): 6500 nM
EC50 ([1]; read-out: Log EC50 (converted)): 6170 nM
Ki [2]: 1.4 nM
Log Ki [2]: -8.84
Activity [3]: 53%
Activity [4]: 68%
EC50 ([5]; read-out: EC50): 9100 nM

Clc1ccc(C2CC3CCC2N3)cn1 (stereo not drawn) [EPIBATIDINE]
Activity [3]: 133%
Activity [4]: 103%

N=C(NO)c1cncc(N2C[C@H]3CNC[C@H]32)c1
EC50 ([1]; read-out: EC50): 7200 nM
EC50 ([1]; read-out: Log EC50 (converted)): 6760 nM
Ki [2]: 29.1 nM
Log Ki [2]: -7.54
Activity [3]: 76%
Activity [4]: < 10%

N#Cc1cncc(N2C[C@H]3CNC[C@H]32)c1
EC50 ([1]; read-out: EC50): 5900 nM
EC50 ([1]; read-out: Log EC50 (converted)): 5130 nM
Ki [2]: 3.2 nM
Log Ki [2]: -8.5
Activity [3]: 65%
Activity [4]: 16%

C#Cc1cncc(N2C[C@H]3CNC[C@H]32)c1
EC50 ([1]; read-out: EC50): 13400 nM
EC50 ([1]; read-out: Log EC50 (converted)): 4900 nM
Activity [3]: 77%
Activity [4]: 57%
EC50 ([5]; read-out: EC50): 86900 nM
EC50 ([5]; read-out: Log EC50 (converted)): 77600 nM
